As a reminder, the IC50 is the concentration that inhibits the measured activity by half.

Test [1] has as its target T1, Steroid 17-alpha-hydroxylase/17,20 lyase (Rattus norvegicus, UniProt P11715).
T1 sequence (P11715 whole entry): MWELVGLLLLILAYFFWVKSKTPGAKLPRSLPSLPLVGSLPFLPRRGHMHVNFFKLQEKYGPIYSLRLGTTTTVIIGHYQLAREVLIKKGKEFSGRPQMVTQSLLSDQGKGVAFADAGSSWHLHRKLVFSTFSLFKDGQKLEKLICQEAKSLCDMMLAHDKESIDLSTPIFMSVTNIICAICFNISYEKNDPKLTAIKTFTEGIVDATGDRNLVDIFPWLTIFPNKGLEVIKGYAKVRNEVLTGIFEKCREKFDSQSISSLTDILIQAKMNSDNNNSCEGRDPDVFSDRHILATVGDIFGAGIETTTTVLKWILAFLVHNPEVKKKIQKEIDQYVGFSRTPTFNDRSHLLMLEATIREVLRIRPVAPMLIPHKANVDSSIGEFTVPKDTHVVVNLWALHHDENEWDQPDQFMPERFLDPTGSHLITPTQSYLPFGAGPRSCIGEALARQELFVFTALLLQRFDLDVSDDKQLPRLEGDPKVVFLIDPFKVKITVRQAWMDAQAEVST
The test is described as follows: Evaluated for the inhibitory activity towards Cytochrome P450 17 rat enzyme using testicular microsome at 25 uM of substrate (progesterone). Summed up:
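Testicular microsomes (human for human enzyme, rat for rat enzyme) incubated with progesterone substrate at 25 µM; product measured by RP-HPLC with UV detection. IC50 = concentration giving 50% inhibition, mean of at least two experiments.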

For test [2], the target named is T2, 3-oxo-5-alpha-steroid 4-dehydrogenase 2 (Homo sapiens, UniProt P31213).
T2 sequence (P31213 whole entry): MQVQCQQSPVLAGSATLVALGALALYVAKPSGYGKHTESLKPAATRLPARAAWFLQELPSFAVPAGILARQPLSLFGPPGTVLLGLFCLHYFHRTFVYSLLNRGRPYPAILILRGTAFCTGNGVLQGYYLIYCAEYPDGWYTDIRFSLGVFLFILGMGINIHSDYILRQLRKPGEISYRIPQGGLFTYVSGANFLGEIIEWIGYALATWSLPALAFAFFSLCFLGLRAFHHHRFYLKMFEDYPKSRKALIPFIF
The test is described as follows: Evaluated for the inhibitory activity against human steroid 5-alpha-reductase type 2 from human BPH tissue at 210 nM of testosterone. In outline: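 Enzyme from prostate homogenate of BPH patients, assayed at pH 5.5 with radiolabeled testosterone at 210 nM; product separated by HPLC. IC50 taken as inhibitor concentration giving 50% inhibition; mean of at least two experiments.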

For test [3], the target named is T3, Steroid 17-alpha-hydroxylase/17,20 lyase (Homo sapiens, UniProt P05093).
T3 sequence (P05093 whole entry): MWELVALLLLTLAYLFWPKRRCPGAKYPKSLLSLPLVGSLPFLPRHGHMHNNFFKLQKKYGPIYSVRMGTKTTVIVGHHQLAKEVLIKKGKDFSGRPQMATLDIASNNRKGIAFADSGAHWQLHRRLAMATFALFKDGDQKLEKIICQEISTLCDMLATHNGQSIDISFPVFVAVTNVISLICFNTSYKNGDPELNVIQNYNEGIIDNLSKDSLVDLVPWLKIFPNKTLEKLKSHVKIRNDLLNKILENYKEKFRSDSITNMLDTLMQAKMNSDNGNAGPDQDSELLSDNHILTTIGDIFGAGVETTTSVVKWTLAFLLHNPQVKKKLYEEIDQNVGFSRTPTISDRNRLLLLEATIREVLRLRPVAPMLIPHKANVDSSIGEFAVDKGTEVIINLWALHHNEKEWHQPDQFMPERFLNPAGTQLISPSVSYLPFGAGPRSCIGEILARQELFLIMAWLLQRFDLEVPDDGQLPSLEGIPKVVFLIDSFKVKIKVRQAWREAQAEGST
The test is described as follows: Evaluated for the inhibitory activity towards Cytochrome P450 17 human enzyme using testicular microsome at 25 uM of substrate (progesterone).

A value given as a limit tells only on which side of the number the result lay.

For `CC(N=O)[C@H]1CCC2C3CCC4=CC(=O)CCC4(C)C3CCC21C` (stereo partly drawn) [17-(1-Hydroxyimino-ethyl)-10,13-dimethyl-1,2,6,7,8,9,10,11,12,13,14,15,16,17-tetradecahydro-cyclopenta[a]phenanthren-3-one], the IC50 was greater than 125 µM in test [1], 0.58 µM in test [2] and greater than 2.5 µM in test [3].

(Values after BindingDB's records for doi:10.1021/jm001008m (University of The Saarland, 2000).)
